Source: PubChem
BaF3 parental = parental Ba/F3 viability inhibition as JAK2V617F counter-screen; inhibition, % at 5.6 µM; CellTiter-Glo ATP luminescence; AID 1486; actives 1.1% (n = 220,000);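 active = inhibition above a per-campaign cutoff, the mean inhibition of all tested compounds plus 3 SD, cut at about 27% in these data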;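 note: 0% = DMSO wells and 100% = JAK Inhibitor I control wells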
KLF5 inh = kruppel-like factor 5 inhibition; DLD-1 KLF5 promoter-luciferase reporter, luminescence; inhibition, % at 5 µM; actives 0.23% (n = 290,000);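 active = inhibition above a per-plate limit of that plate's mean compound inhibition plus 3 SD, cut at about 60% in these data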;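 note: 0% = DMSO wells and 100% = LY294002 at 200 µM; higher means less KLF5 promoter-driven luciferase light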
MT stabilize HCS = microtubule stabilization, imaging screen; HeLa tubulin immunostaining HCS, 24 h; share of cells brighter than vehicle mean+2SD; % tubulin-high responders, % at 10 µM; AID 2205; actives 0.83% (n = 200,000);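 active = plate Z-score above 3 for both tubulin-high and condensed-nucleus cell shares, with cell loss under 80%, at 10 µM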;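 note: anti alpha tubulin signal scored within the nucleus-defined area of each cell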
bCat nuc transl = modulators of beta-catenin nuclear translocation; HeLa beta-catenin nuclear translocation, immunofluorescence imaging; nuclear translocation activity, % at 5 µM; actives 0.3% (n = 190,000); AID 1665;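 active = nuclear translocation activity above 50% at 5 µM, with a well cell count of 50 or more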;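 note: per-cell ratio of nuclear to cytoplasmic median beta-catenin stain intensity; plate controls were DMSO negative control for no effect and GSK-3 inhibitor IX positive control for full effect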
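System: Human HeLa cells, endogenous beta-catenin | Compound dosing: 5 µM primary, 0.02–20 µM confirmation | Timing: 24 h compound exposure at 37°C, 5% CO2 | Measured by: Fluorescence imaging of beta-catenin antibody stain plus DAPI | Read-out basis: % activation of per-cell nuclear versus cytoplasmic median beta-catenin signal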
Ba/F3 V617F tox = loss of viability in JAK2V617F-driven Ba/F3 cells; Ba/F3 EpoR-JAK2V617F viability, ATP luminescence; inhibition, % at 5.6 µM; actives 1.1% (n = 220,000); AID 1446;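 active = inhibition above the campaign mean plus 3 SD over all tested compounds, cut at about 24% in these data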;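 note: cytokine-independent growth of Ba/F3 cells driven by EpoR plus mutant JAK2; 0% = DMSO-treated cells and 100% = JAK inhibitor I control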
IEC-6 tox-1 = IEC-6 cytotoxicity, counter-screen for KLF5 inhibitors; actives 0.78% (n = 290,000); inhibition, % at 5 µM; AID 1825; luminescence viability;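 note: 0% = plate median of test compound wells and 100% = cytotoxic reference compound wells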
KLF5 confirm = KLF5 inhibition, confirmation assay; DLD-1 KLF5 promoter firefly luciferase reporter, luminescence; inhibition, % at 4 µM; AID 1834; actives 79% (n = 610); shares compounds with KLF5 inh;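 active = inhibition above a set limit taken from the earlier primary screen, cut at about 63% in these data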;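 note: 0% = DMSO wells and 100% = LY294002 at 200 µM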
IEC-6 tox-2 = rat IEC-6 cytotoxicity, KLF5 inhibitor counter-screen. AID 1905. actives 56% (n = 610). IEC-6 rat intestinal cells, viability luminescence. shares compounds with KLF5 inh. inhibition, % at 4 µM; in the data active = inhibition above about 23%;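 note: cells exposed to compounds for 48 hours before viability read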
IEC-6 cytotox cf = IEC-6 cytotoxicity, confirmation assay; actives 63% (n = 1,900); shares compounds with IEC-6 tox-1; IEC-6 rat intestinal epithelial viability, luminescence; inhibition, % at 5 µM;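 note: 0% = vehicle and 100% = reference cytotoxic drug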
An asterisk follows results filed as active; . = no result shown. The list is not random: actives were taken first. Their share in the collection is about 2.1%. Cut-off read from the data, not from the text of the source, unless noted: active = inhibition above about 22%; inactive = the rest.

SMILES | BaF3 parental | KLF5 inh | MT stabilize HCS | bCat nuc transl | Ba/F3 V617F tox | IEC-6 tox-1 | KLF5 confirm | IEC-6 tox-2 | IEC-6 cytotox cf
O=C(CC1C(=O)NCCN1Cc1ccccc1C(F)(F)F)NCCN1CCCCC1=O (centres undefined) | . | -7 | . | . | . | 7 | . | . | .
O=C1c2ccccc2C(=O)c2[nH]cnc21 | 6 | -30 | . | -4 | -2 | 5 | . | . | .
CCOCCOC(=O)c1[nH]c2c(c1C)C(=O)CC(c1ccccc1)C2 (centres undefined) | . | 78* | . | . | . | 91* | 87* | 66* | 76*
Cn1c(=O)oc2cc(S(=O)(=O)N3CCc4ccccc43)ccc21 | 3 | 21 | . | 1 | 3 | 2 | . | . | .
O=C(N/N=C(\c1ccccc1)c1cccnc1)c1cccc(F)c1 | . | 68* | . | . | . | 100* | 84* | 75* | 80*
O=C(Nc1cccn(Cc2cccc(F)c2)c1=O)NC1CCCCC1 | 9 | -41 | 4 | 0 | 4 | 5 | . | . | .
O=c1cc(CSc2ccc(Cl)cc2)nc(-c2ccccc2)[nH]1 | 6 | 2 | 2 | -1 | -1 | 0 | . | . | .
CC(=O)c1cccc(Nc2c3c(nc4ccccc24)CCC3)c1 | . | 65* | . | . | . | 75* | 102* | 51* | 51*
Cc1ccc(S(=O)(=O)/N=S(\C)CC2CC2(Cl)Cl)cc1 (centres undefined) | 3 | -3 | 1 | -14 | -3 | -3 | . | . | .
[N-]=[N+]=NCC/C=C\C1NS(=O)(=O)OCC1O (centres undefined) | . | -29 | . | . | . | 3 | . | . | .
CCOc1ccc(CC(=O)NNC(=O)/C=C/C(=O)O)cc1 | 1 | 20 | . | -2 | 1 | 10 | . | . | .
CCOC(=O)c1[nH]c2c(c1C)C(=O)CC(c1ccco1)C2 (centres undefined) | 88* | 83* | 7 | 118* | 87* | 89* | 90* | 66* | 63*
Cc1ccc(C(=O)NC(C#N)=C(Cl)Cl)cc1 | -4 | -16 | 6 | 0 | 11 | 70* | . | . | 19
Cc1ccc2nc(-c3ccccc3)cn2c1 | 15 | 84* | 5 | -3 | 15 | 16 | 77* | 23* | .
CC(C)CN1CCN(C(=O)CCc2nnc(Cc3c[nH]c4ccccc34)o2)[C@@H](C)C1=O | . | -38 | . | . | . | 2 | . | . | .
O=C(CSc1ccc(Br)cc1)Nc1ccccc1Oc1ccccc1 | 7 | -19 | 4 | 1 | 0 | 3 | . | . | .
CN1/C(=C/C=C(/C#N)C(N)=O)C(C)(C)c2ccccc21 | 62* | 69* | 20* | . | 78* | 47* | 60 | 36* | 44*
O=C(c1ccc(CS(=O)c2ccccc2Cl)o1)N1CCN(c2ccccc2)CC1 (centres undefined) | . | 53 | . | . | . | 80* | . | . | 57*
COc1ccc2[nH]c3c(C)c4ccncc4c(C)c3c2c1 | 60* | 75* | . | -3 | 65* | 74* | 77* | 59* | 58*
COc1ccc(CCNc2nnc(Sc3nnnn3-c3ccccc3)s2)cc1OC | 96* | 65* | 8 | 1 | 93* | 93* | 80* | 70* | 77*
Cc1cn(C(=O)C(C)N2C(=O)c3ccccc3C2=O)c(C)n1 (centres undefined) | 2 | 6 | 1 | . | -1 | 5 | . | . | .
CN(C)S(=O)(=O)c1ccc(C(=O)NC2CCCc3ccccc32)cc1 (centres undefined) | 11 | -2 | 1 | 0 | 0 | 1 | . | . | .
C/C(=N\NC(=O)c1c(Cl)c(C)nn1C)c1ccc(NC(=O)C2CCC2)cc1 | . | 65* | . | . | . | 73* | 83* | 60* | 52*
CCCCS(=O)(=O)/C=C\C=C/S(=O)(=O)CCCC | 105* | 103* | 3 | 5 | 101* | 102* | 92* | 100* | 40*
COc1ccc(C(=O)Nc2nc3ccccc3[nH]2)cc1 | . | 65* | . | . | . | 15 | 56 | 13 | .
SMILES | BaF3 parental | KLF5 inh | MT stabilize HCS | bCat nuc transl | Ba/F3 V617F tox | IEC-6 tox-1 | KLF5 confirm | IEC-6 tox-2 | IEC-6 cytotox cf
CCOc1ccc(S(=O)(=O)Nc2cc(SCC(=O)O)c(O)c3ccccc23)cc1 | . | -14 | . | . | . | 49* | . | . | 1
Clc1ccc2c(c1)C(C1=NCCN1)c1ccccc1CS2 (centres undefined) | 70* | 80* | 24* | . | 76* | 66* | 90* | 46* | .
COc1cccc(C2=NN(C(=O)c3ccco3)C(c3ccco3)C2)c1 (centres undefined) | . | -17 | . | . | . | -2 | . | . | .
Cc1c(/C=N/NC(=O)COc2ccccc2[N+](=O)[O-])c2ccccc2n1C | -3 | -7 | 3 | 3 | -3 | -10 | . | . | .
COc1cccc(C(=O)Nc2ccc(N3CCN(C(=O)c4cccs4)CC3)cc2)c1 | . | 63* | . | . | . | 77* | 56 | 35* | 34*
C[C@H](O)CC1=C[C@H](O)[C@@H](C)OC1=O | -5 | -21 | 4 | -2 | -2 | 1 | . | . | .
COc1cccc(N2CCN(C(=O)c3ccc(CS(=O)c4ccccc4C)o3)CC2)c1 (centres undefined) | . | 68* | . | . | . | 78* | 75* | 64* | 58*
CCCCC(=O)Nc1nc(C)c(-c2csc(Nc3ccccc3OC)n2)s1 | 2 | -26 | 33 | 8 | 1 | 6 | . | . | .
CNCCCCOc1ccc(C(C)(C)C)cc1Cl | 4 | -22 | 5 | -1 | 3 | 6 | . | . | .
Cn1c(=O)cc(OCC(=O)NC2CCCCC2)c2ccccc21 | 6 | -11 | 4 | -1 | 2 | 8 | . | . | .
C=CCc1cccc(/C=N/NC(=O)c2ccccc2OC)c1O | 4 | -13 | 2 | 0 | -1 | 41* | . | . | 19
C/C(=N\NC(=O)c1n[nH]c2c1CCC2)c1cccs1 | 73* | 75* | . | -1 | 72* | 81* | 71* | 3 | 17
CCOc1ccc(OCCNCc2ccc(OC(C)C(=O)N(C)C)c(OCC)c2)cc1 (centres undefined) | . | -12 | . | . | . | 0 | . | . | .
COc1cccc(-c2nnc(SCC(=O)Nc3ccc(OC)c(OC)c3)n2N)c1 | 4 | -11 | 1 | -1 | -1 | -5 | . | . | .
Cc1[nH]c2ccc(-c3n[nH]c(=S)n3-c3ccc(Br)cc3)cc2c1C | 3 | -5 | 1 | 0 | -2 | 50* | . | . | 44*
CCOC(=O)C(C)Oc1cccc2c(=O)n(CC(=O)NCc3ccco3)ccc12 (centres undefined) | 68* | 77* | 10 | 73* | 77* | 77* | 80* | 55* | 52*
